# Bioassay records deposited in PubChem by several laboratories.
# Sampled rows, rich in hits. Any-hit rate of the full collection: about 4.1%.
# KCC2 mod: modulators of human KCC2 chloride dependent transport; B-score of Tl+ flux slope (higher = more flux/activation; lower = inhibition) at 10 µM; actives 2.2% (n = 190,000); KCC2 cells, thallium flux FluoZin-2 fluorescence; Q9H2X9;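 active = thallium flux slope and its plate-corrected score both differing from the plate sample mean at a set confidence after two filtering rounds, in either direction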;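 also: slope of fluorescence scaled to starting intensity during 10 to 20 s after thallium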
# ROMK mod: human ROMK K+ channel modulation, primary screen; B-score at 10 µM; AID 1918; P48048; actives 2% (n = 130,000); Tet-inducible ROMK, thallium flux fluorescence; actives lie on both sides;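 active = signal ratio slope over the read window, or its plate-corrected B-score, at least 3 SD from the plate mean, either direction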;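 also: B-score of the F/F0 ratio slope over 7 to 12 s after thallium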
# Target sequence (P48048 whole entry, looked up): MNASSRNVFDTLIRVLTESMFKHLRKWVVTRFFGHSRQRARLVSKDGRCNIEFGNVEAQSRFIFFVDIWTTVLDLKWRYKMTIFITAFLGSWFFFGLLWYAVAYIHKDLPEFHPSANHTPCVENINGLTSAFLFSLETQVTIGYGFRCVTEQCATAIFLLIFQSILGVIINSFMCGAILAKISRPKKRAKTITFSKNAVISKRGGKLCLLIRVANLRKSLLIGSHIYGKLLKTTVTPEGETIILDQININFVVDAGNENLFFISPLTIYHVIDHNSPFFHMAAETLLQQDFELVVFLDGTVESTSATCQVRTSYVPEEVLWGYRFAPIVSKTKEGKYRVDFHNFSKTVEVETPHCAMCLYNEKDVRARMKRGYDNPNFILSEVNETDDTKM
# DTT redox prof: compounds producing H2O2 with reducing agent – biochemical, NIH compound library profiling, artefact control for MLSCN library redox annotation, primary screen | DTT-dependent redox cycling H2O2, phenol red/HRP absorbance; 100% = 100 µM peroxide control, 0% = buffer | activation, % at 10 µM | actives 0.03% (n = 200,000) | AID 878;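 active = activation of at least 50% relative to the plate's high and low controls in the primary single-dose screen; inactive = activation below 50%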;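 also: compound incubated with DTT at 0.8 mM final as the reducing agent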
# Autophagy HCS: modulators of autophagy | MEF GFP-LC3 puncta imaging; test concentration mostly 10 µM | calls only at 10 µM (by protocol) | actives 0.98% (n = 190,000) | AID 463193;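 active = percentage of spot-positive cells more than 3 SD above its plate mean, without a fluorescence outlier flag or 80% toxicity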;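 also: spot-positive cell cutoff set from DMSO-treated cells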
# Dynein cargo inh: dynein cargo transport inhibition; z-score, hits read low; 3617.4 mouse cells, GR-EGFP nuclear translocation imaging; test concentration mostly 20 µM; stimulated with dexamethasone, 1 µM; stronger effect = lower value; actives 0.47% (n = 220,000);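 active = plate z-score of nuclear minus cytoplasmic receptor signal below a set negative limit, without overly bright fluorescence or cell loss, cut at about -3.5 in these data, passing the limit was not always enough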;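 also: z-score of nuclear minus cytoplasmic ring GR-EGFP intensity difference per well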
#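 medium = tetracycline-free induction medium containing charcoal-stripped FBS | also added = 1.0 µM final dexamethasone stimulus | schedule = 48 h induction, 1 h compound, 30 min dex at 37 °C | technique = fixed, Hoechst-stained cells imaged at 10x for EGFP | measure = GR-EGFP nuclear translocation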
# * = called active by the depositor; i = inactive; · = not tested or not shown; + = active, no number.
SMILES,KCC2 mod,ROMK mod,DTT redox prof,Autophagy HCS,Dynein cargo inh
S=c1nc(C2CCCCC2)[nH]c2ccccc12,86*,3.1*,0,i,0.14
Nc1cc(=O)[nH]c(SCC(=O)Nc2nc3ccc([N+](=O)[O-])cc3s2)n1,-1.3,1.8,0,+,0.53
Cn1cc(C(=O)Nc2ccc(Cl)cc2)c(C(F)(F)F)n1,-0.0058,-0.0096,-1,+,-0.34
CCCN1C(=O)/C(=C/c2c(N3CCNC(=O)C3CC(=O)OCC)nc3c(C)cccn3c2=O)SC1=S (stereo unspecified),i,·,·,·,-0.84
Cc1[nH]c2ccccc2c1/C=N/NC(=O)c1cccc([N+](=O)[O-])c1,0.31,·,-1,i,1.6
Cc1ccc(C(=O)c2no[n+]([O-])c2C(=O)c2ccc(C)cc2)cc1,-2,-5.1*,0,i,-2.1
CCOC(=O)C1CCN(C(=O)c2ccccc2NS(=O)(=O)c2ccc(F)cc2)CC1,-0.079,0.38,0,i,-0.17
CCC(C)N1C(=O)CN(C2CCCCCC2)C(=O)C1c1ccccc1F (stereo unspecified),-0.58,-0.049,-1,i,0.24
Cc1c(Br)c([N+](=O)[O-])nn1CC(=O)NCC1CCCO1 (stereo unspecified),0.19,0.47,0,i,0.038
CC(C)(C)OC(=O)N[C@@H](Cc1ccccc1)c1nnc(S(=O)(=O)Cc2cccc(F)c2)o1,·,0.83,0,i,-0.99
NC(=O)N/N=C/c1ccccc1OCC(=O)NCc1ccccc1,0.41,-0.23,-1,i,-0.63
O=C1CN(C(=O)CSc2nc3cc(Cl)ccc3c(=O)n2Cc2ccccc2)c2ccccc2N1,24*,·,1,i,-0.74
CCN(CC)c1ccc(/C=C/C(=O)C2C(=O)C=C(C)OC2=O)cc1 (stereo unspecified),i,·,0,+,-2.7
O=C(CC1C(=O)NCCN1C(=O)Nc1ccc(Cl)cc1)Nc1ccc(F)cc1 (stereo unspecified),0.0071,-1.1,-2,+,-0.09
CCOc1ccc(/C=C/C(O)=C2/C(=O)NC3(C)CC2c2ccccc2O3)cc1OC (stereo unspecified),1,-0.28,0,+,-1.1
CC1(C)CC(N2CCN(CCO)CC2)=CC(=S)N1,-0.69,·,·,·,-0.61
CCOC(=O)c1[nH]c(C)c(C(=O)Nc2ccccc2F)c1C,0.054,·,2,+,-0.9
CCC(Sc1nnc2c3ccccc3n(CC)c2n1)C(=O)Nc1sc2c(c1C#N)CCCC2 (stereo unspecified),-0.41,-0.35,0,i,0.58
O=[N+]([O-])c1ccc(Cl)cc1N1CCCCC1,-0.2,0.18,0,+,0.82
O=P(COCCCCCOCP(=O)(c1ccccc1)c1ccccc1)(c1ccccc1)c1ccccc1,-2.8,-0.75,-1,i,2.3
COc1cccc(NC(=O)c2cc([N+](=O)[O-])ccc2NC(=O)CNCC2CCCO2)c1 (stereo unspecified),-0.41,-0.72,-1,+,1.3
CC1=NNC(=O)/C1=C\c1cn(-c2ccccc2)nc1-c1ccc(Cl)cc1,0.24,·,-4,+,0.44
O=C(Nc1ccc(Cc2ccncc2)cc1)c1cc([N+](=O)[O-])ccc1N1CCOCC1,-2.1,·,0,i,-0.68
COc1ccc(-c2nc(Cn3c(SCc4cccc(F)c4)nc4ccncc43)c(C)o2)cc1OC,-0.69,·,0,+,0.85
COc1cc(-c2nc(CN(C)C(C)c3ccncn3)c(C)o2)ccc1F (stereo unspecified),·,·,-1,i,-0.58
SMILES,KCC2 mod,ROMK mod,DTT redox prof,Autophagy HCS,Dynein cargo inh
O=C(Nc1ccc(N2CCN(C(=O)c3ccccc3)CC2)cc1)c1ccc([N+](=O)[O-])o1,0.98,0.18,-1,i,0.24
CC(C)Nc1nnc(SCC(=O)NCc2ccc3c(c2)OCO3)s1,1.8,-0.061,0,i,-0.32
COc1ccc(/C=C(/NC(=O)c2ccco2)C(=O)N2CCc3ccccc32)cc1OC,-0.9,·,·,·,0.92
CC1=NN(c2ccccc2)C(=O)/C1=C\c1cn(-c2ccccc2)nc1C,-0.44,0.47,0,i,-0.76
COc1ccc(S(=O)(=O)NCc2ccccn2)cc1Cl,-0.0026,·,0,i,0.48
CC(C)C(OC(=O)/C=C/c1ccc2c(c1)OCO2)C(=O)NC(N)=O (stereo unspecified),0.35,1.7,-2,i,0.73
C=CCn1c(SCC(=O)Nc2sccc2C(N)=O)nc2ccc(Cl)cc2c1=O,11*,·,2,i,0.052
